# T cruzi HTS: intracellular Trypanosoma cruzi inhibition. intracellular Trypanosoma cruzi in host cells, plate reader. activity score (inhibition), % at 5.01 µM. 22,000 tested, 4.9% active. AID 651903; in the data active = activity score above about 55%; inconclusive = no clear call, values can overlap the other calls;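 note: parasites and compound incubated about four days before reading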
# INS-1E rescue: INS-1E beta cell protection from cytokine death. protection from cytokine-induced ATP loss, % at 10 µM. 20,000 tested, 0.1% active. INS-1E cytokine-induced death, ATP luminescence, 48 h; normalised: neutral wells 0, positive control 100. AID 488910;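 active = mean replicate protection from cytokine-induced ATP loss at least 50% and at least 75% of replicates each reaching 50%; inconclusive = meets only one of the two criteria, mean or replicate share; inactive = fails both the mean and replicate share criteria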
#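 Material: INS-1E rat cells; Quantity: 8000 cells/well; Buffer or medium: phenol-red-free RPMI with 5% fetal bovine serum; Probe or stimulus: cytokine cocktail of IFN-γ, TNF-α and IL-1β; Compound dosing: single test concentration per compound, delivered by pin transfer; Incubation: 48 h co-treatment, 10 min post-lysis read; Signal: CellTiter-Glo luminescence.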
# YB-1 expression: YB-1 expression inhibition; U2OS, qRT-PCR YB-1 vs CDIP delta delta Cp, 16 h; stronger effect = higher value; zero = DMSO, each unit about twofold; delta delta Cp (YB-1 minus CDIP) (test concentration not listed); 30,000 tested, 0.37% active;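 active = delta delta Cp rounded down to an integer at or above 3, about 3 SD of DMSO wells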;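 note: higher means less YB-1 transcript or more CDIP transcript relative to DMSO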
# A number is an active result; 0 = inactive; ? = inconclusive; - = not tested or not shown. The sample as a whole holds a higher share of hits than the screen did.
SMILES,T cruzi HTS,INS-1E rescue,YB-1 expression
C[C@H]1CN([C@@H](C)CO)C(=O)c2cc(N(C)C)ccc2O[C@@H]1CN(C)Cc1ccc(C(=O)Nc2ccccc2N)cc1,0,0,0
CCCCN1C(=O)NC(C(F)(F)F)(C(F)(F)F)C2=C1CC(C)(C)CC2=O,-,-,0
C[C@H]1CN([C@@H](C)CO)C(=O)Cc2cc(NS(=O)(=O)c3ccccc3)ccc2O[C@H]1CN(C)Cc1ccc(Oc2ccccc2)cc1,0,0,0
C[C@@H]1CN([C@@H](C)CO)C(=O)Cc2cc(NC(=O)Nc3ccc4c(c3)OCO4)ccc2O[C@@H]1CN(C)Cc1ccc2c(c1)OCO2,0,0,0
S=C(NCc1ccccc1Cl)NC12CC3CC(CC(C3)C1)C2,-,-,0
COc1cc(OC)c(O[C@@H]2O[C@H](COC(=O)c3cc(O)c(O)c(O)c3)[C@@H](O)[C@H](O)[C@H]2O)c(OC)c1,-,-,5.6
Cc1ccc(S(=O)(=O)Nc2cccc3c2O[C@H](CN(C)Cc2ccc(Oc4ccccc4)cc2)[C@@H](C)CN([C@H](C)CO)C3=O)cc1,0,0,18.9
C[C@H](CO)N1C[C@H](C)[C@@H](CN(C)Cc2ccc(C(=O)Nc3ccccc3N)cc2)Oc2c(NC(=O)c3cnccn3)cccc2C1=O,75.1,0,0
Cc1ccc(S(=O)(=O)N(C)C[C@@H]2Oc3ncc(-c4cccc(C(F)(F)F)c4)cc3C(=O)N([C@H](C)CO)C[C@@H]2C)cc1,61,-,0
CCCc1ccc(Oc2ccc(NC(=O)C3CC3C(=O)O)cn2)c(OC)c1 (centres undefined),-,-,0
C[C@H](CO)N1C[C@H](C)[C@H](CN(C)Cc2ccc(C(F)(F)F)cc2)Oc2c(NC(=O)Nc3ccc4c(c3)OCO4)cccc2C1=O,0,0,0
C[C@@H]1CN([C@@H](C)CO)C(=O)c2cc(NS(=O)(=O)c3ccc(F)cc3)ccc2O[C@H]1CN(C)Cc1ccc(C(=O)Nc2ccccc2N)cc1,57,0,0
C[C@@H]1CC[C@]2(C)[C@H](CC[C@@H](O)[C@]2(C)O)[C@@]1(C)CC/C(=C/CO)CO,-,-,0
O=S(=O)(NCC1CCCO1)c1ccc(Br)cc1 (centres undefined),-,-,0
O=C(N/N=C/c1ccc([N+](=O)[O-])s1)c1ccccn1,0,0,0
C[C@@H]1CN([C@H](C)CO)C(=O)Cc2cc(NC(=O)C3CCCCC3)ccc2O[C@@H]1CN(C)Cc1ccc(C(=O)Nc2ccccc2N)cc1,0,0,0
CC(NC(=O)c1ccc(C(C)(C)C)cc1)c1ccccc1 (centres undefined),-,-,0
CC(CO)(CO)NC(=S)Nc1ccc(F)c(Cl)c1,-,-,0
C[C@H](CO)N1C[C@H](C)[C@H](CN(C)Cc2ccc(-c3ccccc3)cc2)Oc2ccc(NC(=O)CCCCCC(=O)Nc3ccccc3N)cc2CC1=O,73,0,0
C[C@H](CO)N1C[C@H](C)[C@H](CN(C)Cc2ccc(Cl)c(Cl)c2)Oc2ccc(NS(=O)(=O)c3ccc(F)cc3)cc2C1=O,0,0,0
C[C@H]1CN([C@@H](C)CO)C(=O)c2cccc(NC(=O)c3ccc(-c4nccs4)cc3)c2O[C@@H]1CN(C)Cc1ccc(Oc2ccccc2)cc1,0,0,0
c1ccc(C2C3=C(CCCC3)SC3=C2CCCC3)cc1,-,-,0
CN(C)c1nc(C(C)(C)C)cc2c1C(=O)NC2=O,-,-,0
C[C@@H]1CCCCO[C@@H](CN(C)Cc2ccc(Cl)c(Cl)c2)[C@@H](C)CN([C@H](C)CO)C(=O)c2cc(NC(=O)Nc3ccccc3)ccc2O1,77.9,0,0
O=C(CC[n+]1ccc(/C=N/O)cc1)NCc1ccccc1,-,-,0
SMILES,T cruzi HTS,INS-1E rescue,YB-1 expression
C[C@@H]1CN([C@@H](C)CO)C(=O)c2cc(NS(=O)(=O)c3ccc(F)cc3)ccc2O[C@H]1CN(C)S(=O)(=O)c1ccccc1,0,0,0
C[C@@H]1CN([C@@H](C)CO)C(=O)c2cc(NS(=O)(=O)c3ccc(Cl)cc3)ccc2O[C@@H]1CN(C)Cc1ccccc1,0,0,0
COc1ccc(NC(=O)Nc2ccc3c(c2)CC(=O)N([C@H](C)CO)C[C@@H](C)[C@H](CN(C)Cc2ccc(Oc4ccccc4)cc2)O3)cc1,0,0,0
C[C@H]1CN([C@@H](C)CO)C(=O)Cc2cc(NS(=O)(=O)c3ccc(Cl)cc3)ccc2O[C@H]1CN(C)Cc1ccc(C(=O)Nc2ccccc2N)cc1,66,0,0
C[C@H]1CN([C@@H](C)CO)C(=O)Cc2cc(NC(=O)Cc3ccccc3)ccc2O[C@H]1CN(C)Cc1ccc(Cl)c(Cl)c1,56.9,0,0
C[C@H]1CN([C@@H](C)CO)C(=O)Cc2cc(NC(=O)Nc3ccc(C(F)(F)F)cc3)ccc2O[C@H]1CN(C)Cc1ccc(C(F)(F)F)cc1,82.2,0,0
C[C@@H]1CN([C@H](C)CO)C(=O)c2cccc(NC(=O)Nc3ccccc3)c2O[C@H]1CN(C)CC1CC1,0,0,0
Cc1ccc(S(=O)(=O)Nc2cccc3c2O[C@H](CN(C)Cc2ccc(-c4ccccc4)cc2)[C@@H](C)CN([C@H](C)CO)C3=O)cc1,0,0,0
C[C@@H]1CN([C@H](C)CO)C(=O)c2cccc(NC(=O)c3nc4ccccc4s3)c2O[C@@H]1CN(C)Cc1ccc(C(=O)O)cc1,0,0,0
COc1cc(CCC(C)NC(=O)c2ccco2)ccc1OC(=O)c1ccco1 (centres undefined),-,-,0
C[C@H](CO)N1C[C@H](C)[C@H](CN(C)Cc2ccccc2)Oc2ccc(NS(=O)(=O)c3ccc(Cl)cc3)cc2C1=O,0,-,6.1
OC(COc1ccc(Nc2ccccc2)cc1)COc1ccc(Nc2ccccc2)cc1,-,-,0
OCCNC(=S)NC12CC3CC(CC(C3)C1)C2,-,-,0
Cc1ccc(S(=O)(=O)Nc2cccc3c2O[C@@H](CN(C)Cc2ccc(C(=O)Nc4ccccc4N)cc2)[C@H](C)CN([C@@H](C)CO)C3=O)cc1,55,0,0
C[C@@H]1CN([C@H](C)CO)C(=O)Cc2cc(NC(=O)Nc3ccc(F)cc3)ccc2O[C@@H]1CN(C)CC1CCCCC1,67,0,0
C[C@H](CO)N1C[C@H](C)[C@H](CN(C)Cc2ccc(Oc3ccccc3)cc2)Oc2ccc(NC(=O)Nc3ccc(C(F)(F)F)cc3)cc2C1=O,63,-,0
C[C@H]1CN([C@@H](C)CO)C(=O)c2cc(NS(=O)(=O)c3ccccc3)ccc2O[C@H]1CN(C)Cc1ccc(Cl)c(Cl)c1,51.7,-,0

# From PubChem BioAssay
